Shown are actives, neighbours in structure and some others; about 3% of the full set was active somewhere.
PLCg1 inh = blocks human PLC-gamma1 enzyme activity; P19174; purified PLC-gamma1, fluorogenic substrate, fluorescence; inhibition, % at 12.2 µM; 0.84% of 370,000 active; AID 720700; in the data active means inhibition above about 9.5%
Tn6 DDE FP = inhibitors of Tn6 peptide binding to human fibrin DD(E) | P02675 | Fibrin DD(E) TRITC-Tn6 fluorescence polarization displacement | inhibition, % at 8.3 µM | 0.21% of 370,000 active | AID 720509;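 active means inhibition above a per-campaign cutoff: mean of compounds within control limits plus 3 SD, cut at about 15% in these data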
DDE Tn7 FP inh = DD(E)-Tn7 binding inhibition, primary FP screen. FP displacement of FITC-Tn7 peptide from fibrin DD(E); 0% = median of compound wells per plate. inhibition, % at 8.3 µM. 0.13% of 370,000 active. AID 720508;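 active means inhibition above the mean of compounds falling within the control limits plus 3 SD of them, cut at about 14% in these data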
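Assay system: Fibrin-DD(E) protein isolated from polymerized human fibrin clots; read-out basis: percent inhibition; medium: Tris/NaCl/CaCl2 buffer, pH 7.8; signal: FP measurement; incubation: 10 min plus 3 h, room temperature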
PLCb3 inh = blocks human PLC-beta3 enzyme activity; Q01970; Purified PLC-beta3, fluorogenic substrate, fluorescence; inhibition, % at 12.2 µM; 0.18% of 370,000 active; AID 720704; in the data active means inhibition above about 11%
NRP1-CendR mod = NRP-1/CendR interaction modulation; O14786; FAM-RPARPAR peptide binding to NRP-1, fluorescence polarization; inhibition, % at 25 µM; 0.85% of 360,000 active;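 active means inhibition or corrected inhibition above about 18%, plus a signal ratio from 0.5 to 1.5, limit read from the data, passing the limit was not always enough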
KLK7 zymogen act = proKLK7 (human) activation, primary screen; P49862; purified proKLK7, EDANS-DABCYL substrate fluorescence; 100% is mature enzyme control, 0% vehicle; activation, % at 7 µM; 0.9% of 370,000 active;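 active means activation above the mean of all tested compounds plus 3 SD, computed per campaign excluding outliers beyond control limits, cut at about 13% in these data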
KLK7 act conf = proKLK7 activation, confirmation; shares compounds with KLK7 zymogen act; purified proKLK7, EDANS-DABCYL substrate fluorescence; scaled: vehicle 0, mature enzyme 100; activation, % at 7 µM; 68% of 3,200 active; AID 686949;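 active means activation, as change over the incubation, above the mean of all tested compounds plus 3 SD, cut at about 13% in these data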
EDANS-DABCYL int = fluorescence interference counter-screen for KLK7 activators; shares compounds with KLK7 zymogen act; EDANS-DABCYL substrate fluorescence interference, no enzyme, 4 h; solvent 0%, active enzyme control 100%; AID 686952; activation, % at 7 µM; 80% of 3,200 active;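 active means activation above the all-compound mean plus 3 SD, ignoring values outside control-based bounds, cut at about 4.8% in these data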;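 further: value is the 4 h activation minus the activation read at time zero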
K7 EDANS ctr = counter-screen for kallikrein-7 activators: EDANS-DABCYL interference, dose response | shares compounds with KLK7 zymogen act | EDANS-DABCYL peptide fluorescence interference, no enzyme | EC50, µM | 20% of 250 active;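 active means compounds that raise the fluorescence signal in this interference counterscreen, with EC50 at or below 10 µM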;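 further: intact quenched peptide substrate alone read at 355 nm excitation and 520 nm emission; signal is fluorescence gain from T0 to T4 after four hours at room temperature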
A number is an active result; . = inactive; / = no result given.

SMILES	PLCg1 inh	Tn6 DDE FP	DDE Tn7 FP inh	PLCb3 inh	NRP1-CendR mod	KLK7 zymogen act	KLK7 act conf	EDANS-DABCYL int	others
O=C(OCc1cn(Cc2c(F)cccc2F)nn1)N1CCCC1	.	.	.	.	/	.	/	/
CCCC(=O)N1CCC[C@]2(CC[C@@H](CCC(=O)N(CC)CC)O2)C1	.	.	.	.	/	.	/	/
O=C(COc1ccc(/C=N/NS(=O)(=O)c2ccccc2)cc1)NCc1ccccc1	.	.	.	.	.	.	/	/
Cc1cc(OC(C)CCN2CCC(C(O)(c3ccccc3)c3ccccc3)CC2)ccc1Br (stereo unspecified)	.	.	.	.	/	.	/	/
CCCN(CCC)CCNC(=O)CCC(=O)Nc1ccc2nc(N3CCOCC3)cc(C)c2c1	.	.	.	.	.	57	153	144
CCOC(=O)c1c(C)[nH]c(C)c1S(=O)(=O)NCCc1ccc(SC)cc1	.	.	.	.	.	.	/	/
CC1CCN(CCCNC(=O)c2cc3c(s2)-c2ccccc2OC3)CC1	.	.	.	.	.	75	74	74
Cc1nc2sc(C(=O)NCc3nccs3)c(N)c2c(C)c1Cl	.	.	.	.	/	84	63	68
COc1ccc(-c2c(C)oc3c(CN4CCOCC4)c(O)ccc3c2=O)cc1	.	.	.	.	.	67	24	32
CN(C)CCCn1c(N)c(C#N)c2nc3ccccc3nc21	.	.	.	.	.	121	63	72
COC(=O)c1cc2c(s1)-c1ccccc1OC2	.	.	.	.	.	82	76	80
COC(=O)C(C)Oc1ccc2c3c(c(=O)oc2c1)CCCCC3 (stereo unspecified)	.	.	.	.	.	25	.	.
COc1cccc(-c2nnc(-c3ccc(C(F)(F)F)cc3)o2)c1OC	.	.	.	.	.	.	/	/
CCOC(=O)N1CCN(C(=O)C[C@H]2C[C@@]3(C(=O)OC)C(=C[C@H](COCc4ccccc4)O[C@@H]3C)N(Cc3ccc(Cl)cc3Cl)C2=O)CC1	.	.	.	.	/	.	/	/
COc1ccc(-c2cc(C(=O)N/N=C(\C)c3cccnc3)c3ccccc3n2)cc1	.	.	.	.	.	37	.	.
Cc1ccc2nc(-c3ccc(NC(=O)CSc4nnc(-c5cc(-c6ccc(F)cc6)n[nH]5)n4N)cc3)sc2c1	.	.	.	.	/	.	/	/
CCn1c2ccccc2c2cc(NC(=O)c3cc4c(C)nn(-c5ccccc5)c4s3)ccc21	.	.	.	.	/	.	/	/
CSCCC(NC(C)=O)C(=O)Oc1ccc2c3c(c(=O)oc2c1)CCCC3 (stereo unspecified)	.	.	.	.	.	53	61	66
CC(C)C(=O)Nc1sc2c(c1-c1nc3ccccc3[nH]1)CCCC2	.	.	.	.	.	496	.	4.7
COc1ccc(N2C3=C(C(=O)CC(C)(C)C3)C(c3cnn(C)c3)C3=C2CC(C)(C)CC3=O)cc1	.	.	.	.	.	21	.	.
COc1ccc(S(=O)(=O)Nc2ccc3c(c2)OCO3)cc1C(=O)O	.	.	.	.	.	.	/	/
COC(=O)N1C[C@H](OCc2cn(-c3cc(Cl)cc(Cl)c3)nn2)[C@H](OCc2cn(-c3cc(Cl)cc(Cl)c3)nn2)C[C@@H]1c1ccccc1Br	.	.	.	.	/	.	/	/
COc1ccc(C2C=C(c3ccccc3)Nc3ncnn32)cc1 (stereo unspecified)	.	.	.	.	.	52	71	74
CN1CCCC1CCNc1ccc2c(=O)c3ccccc3oc2c1 (stereo unspecified)	.	.	.	.	.	76	72	80
COc1cc(OC)c(-c2nnc(-c3ccc(OC)c(OC)c3OC)o2)cc1OC	.	.	.	.	.	13	.	.
SMILES	PLCg1 inh	Tn6 DDE FP	DDE Tn7 FP inh	PLCb3 inh	NRP1-CendR mod	KLK7 zymogen act	KLK7 act conf	EDANS-DABCYL int	others
Cc1cccc2c1-c1sc(C(=O)NCCCN3CCC(C)CC3)cc1CO2	.	.	.	.	.	49	64	65
CCN(CC)C(=O)c1cc2c(=O)n3cccc(C)c3nc2s1	.	.	.	.	.	20	13	15
O=C(OCC#CCSc1nnc(-c2ccccc2Cl)o1)c1ccc(F)cc1	.	.	.	.	/	/	/	/
Cc1ccc(C(=O)/C=C/Nc2ccc(S(=O)(=O)Nc3cc(C)nc(C)n3)cc2)cc1	.	.	.	.	.	30	148	119
Cc1ccc(-c2c(NC(=O)c3cccc(C)c3)nc3ncccn23)cc1	.	.	.	.	/	.	/	/
CN(C)CCCNC(=O)C[C@H]1C[C@H](C(=O)N2CCCCC2)[C@@]2(C)c3[nH]c4cc(-c5ccco5)ccc4c3CCN2C1=O	.	.	.	.	.	97	86	109
CCc1ccccc1Nc1ccc(C(=O)O)cc1N	.	.	.	.	.	.	/	/
COC(=O)C1=CNC=C(C(=O)OC)C1c1ccccc1Cl	.	.	.	.	.	66	65	75
FC(F)(F)c1ccccc1C1=CC(c2ccccc2)n2ncnc2N1 (stereo unspecified)	.	.	.	.	.	25	27	26
CN(Cc1ccccc1)S(=O)(=O)c1cccc(C(=O)OCc2ccc(C(F)(F)F)cc2)c1	.	.	.	.	/	.	/	/
COc1cc2c(cc1OC)CN(CC(=O)Nc1ccc(C#N)cc1)CC2	.	.	.	.	.	17	.	.
Cc1oc2c(CN3CCCC3)c(O)ccc2c(=O)c1-c1ccc(Br)cc1	.	.	.	.	.	15	35	30	K7 EDANS ctr=.
Cc1[nH]nc2c1C(c1ccsc1)C1=C(CC(C)(C)CC1=O)N2 (stereo unspecified)	.	.	.	.	.	14	13	17
O=C(c1cccs1)N1CCCC1	.	.	.	.	.	.	/	/
CC1CCC2(CC1)CCN(CCCOC(=O)NCc1ccc(Cl)cc1)C2=O (stereo unspecified)	.	.	.	.	/	.	/	/
CN(Cc1ccc(F)cc1)C(=O)c1cccc2c1C(=O)N(Cc1cccnc1)C2	.	.	.	.	/	.	/	/
O=C1N/C(=N/O)S/C1=C/c1cccc([N+](=O)[O-])c1	.	.	.	.	.	.	/	/
CC[C@H](CCCCCC#N)CCC(=O)N(c1ccccc1)c1ccccc1	.	.	.	.	/	.	/	/
O=c1oc2cc(O)ccc2c2c1CCCC2	.	.	.	.	.	58	60	70
